Source: PubChem
HDAC3 inh: inhibitors of human histone deacetylase 3; inhibition, % at 8.3 µM; O15379; 320,000 compounds, 0.15% hits; AID 2718; recombinant HDAC3, fluorogenic peptide/trypsin coupled, fluorescence; in the data active means inhibition above about 26%, passing the limit was not always enough; inconclusive means no clear call, values can overlap the other calls
FAS-TE inh: blocks the thioesterase domain of human fatty acid synthase | inhibition, % at 15 µM | recombinant FAS-TE, OMFH fluorogenic substrate, fluorescence endpoint | P49327 | AID 602261 | 360,000 compounds, 0.67% hits;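 active means compounds whose normalised, plate-corrected inhibition of enzyme fluorescence in the single-dose primary screen is 50% or more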;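 further: 0% = DMSO with enzyme and 100% = substrate without enzyme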
PfM18AAP inh: blocks P. falciparum M18 aspartyl aminopeptidase. recombinant PfM18AAP, H-Glu-NHMec fluorogenic cleavage. inhibition, % at 7.35 µM. 290,000 compounds, 1.2% hits;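 active means inhibition above the campaign mean inhibition over all tested compounds plus 3 SD, cut at about 28% in these data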;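 further: 0% = plate median of test compound wells and 100% = 2 mM ZnCl2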
Rtt109 HAT inh: blocks Candida albicans Rtt109/Vps75 acetyltransferase activity. Q5AAJ8. AID 540336. 330,000 compounds, 0.16% hits. purified Rtt109/Vps75, ThioGlo CoA-SH fluorescence, 4 h. inhibition, % at 34.9 µM;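 active means inhibition of at least 50% in every replicate; inconclusive means best replicate reaches 50% inhibition but some replicates fall short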
Target sequence (Q5AAJ8 whole entry, looked up): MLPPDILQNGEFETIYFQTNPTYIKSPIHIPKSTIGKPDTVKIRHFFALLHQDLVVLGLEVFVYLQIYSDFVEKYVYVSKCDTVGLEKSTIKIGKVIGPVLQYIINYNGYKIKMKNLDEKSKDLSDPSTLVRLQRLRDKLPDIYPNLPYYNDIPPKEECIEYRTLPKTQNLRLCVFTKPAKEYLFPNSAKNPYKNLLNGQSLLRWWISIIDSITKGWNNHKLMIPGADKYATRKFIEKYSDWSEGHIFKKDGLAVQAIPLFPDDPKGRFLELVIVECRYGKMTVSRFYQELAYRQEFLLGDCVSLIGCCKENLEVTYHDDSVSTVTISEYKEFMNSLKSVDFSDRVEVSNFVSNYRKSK
UCH37 inh: human UCH37 deubiquitinating enzyme inhibition; Q9Y5K5; purified proteasome/UCH37, Ub-AMC cleavage fluorescence; inhibition, % (no concentration beside the values); 330,000 compounds, 0.33% hits;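 active means mean inhibition over replicate wells above about 20%, limit read from the data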;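 further: 0% = compound-free wells with enzyme and 100% = wells lacking proteasome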
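Signal – fluorescence, ex 355 nm, em 460 nm · System – Proteasome-bound UCH37 · Input – 0.15 nM proteasome as dispensed · Timing – 30 min preincubation with enzyme, 25 min cleavage at room temperature · Read-out basis – percent inhibition of cleavage signal versus uninhibited and no-proteasome wells · Medium – Tris-HCl pH 7.4 with ATP-MgCl2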
ALR H2O2 inh: blocks human ALR sulfhydryl oxidase activity | P55789 | 290,000 compounds, 3.8% hits | purified ALR, DTT oxidation, H2O2 HRP-luminol luminescence | inhibition, % (no concentration beside the values);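 active means mean replicate inhibition above about 79%, with every replicate also reaching it, limit read from the data; inconclusive means only one of the two criteria met; inactive means mean below limit and not every replicate reaching it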
Target sequence (P55789 whole entry, looked up): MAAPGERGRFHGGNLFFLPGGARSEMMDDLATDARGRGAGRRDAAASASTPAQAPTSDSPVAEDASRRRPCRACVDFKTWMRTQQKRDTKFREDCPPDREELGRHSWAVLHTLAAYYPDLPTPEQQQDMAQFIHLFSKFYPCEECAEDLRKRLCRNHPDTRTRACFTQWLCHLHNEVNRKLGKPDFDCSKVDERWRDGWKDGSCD
Active calls of the source: *; ? = inconclusive; / = no result given. A selection: hits, their analogues and other compounds. The true share with any hit is near 4.6%.

SMILES | HDAC3 inh | FAS-TE inh | PfM18AAP inh | Rtt109 HAT inh | UCH37 inh | ALR H2O2 inh
O=C1CS/C(=N/N=C\c2ccn[nH]2)N1 | 4 | -3 | 20 | / | / | 82*
CCOc1ccc(CSC(=N)N)cc1Cl | -1 | -12 | -2 | / | 2 | 100*
Cc1nc2ncccn2c1-c1csc(Nc2cccc(C(=O)O)c2)n1 | -5 | -4 | 29* | -1 | 1 | 51
Cc1cc(NC(=O)CSc2ccccn2)no1 | 3 | -6 | 5 | / | 0 | -9
COc1ccc(NS(=O)(=O)c2cc3c(cc2C)N(C)CCO3)c(OC)c1 | / | 8 | 3 | 3 | 4 | 23
CCN(CC)c1ccc(NC(=S)NCC2CCCO2)cc1 (centres undefined) | -9 | -3 | 5 | -3 | -2 | 100*
Cc1occc1-c1nnc(SCC(=O)c2ccccc2)n1CC1CCCO1 (centres undefined) | 0 | -7 | -4 | -7 | -2 | 98*
CCOC(=O)c1c(OCC)[nH]c2c1cc(O)c1ccccc12 | 0 | -2 | -1 | ? | -11 | 99*
COc1ccc(Cc2nnc(NN=Cc3ccccc3O)[nH]c2=O)cc1OC | / | / | / | / | 5 | /
Cc1cc(C(=O)N/N=C/c2ccco2)c2ccccc2n1 | 4 | -12 | 1 | -5 | / | -5
COc1ccc(N2CCN(C(=O)CCS(=O)(=O)c3ccc(OC)cc3)CC2)cc1 | 2 | -2 | 4 | 13 | 6 | 79*
CCOc1ccc(Cc2nnc(SCC(=O)Nc3ccccc3)n(N)c2=O)cc1 | 1 | 3 | / | 0 | 4 | -2
c1coc(-c2nnc(SCc3cn4ccccc4n3)o2)c1 | -2 | -3 | 1 | -4 | 3 | 1
Cc1ccc(NC(=O)/C(C#N)=N/Nc2ccc(C(=O)O)cc2)c(C)c1 | 5 | 2 | 12 | 13 | / | 76*
CC(C)C=NNC(=O)CCCCC(=O)NN=CC(C)C | / | / | / | / | 2 | /
CC(=N/N=C1/NC(=O)C(CC(=O)Nc2ccc(C)c(Cl)c2)S1)C(C)(C)C (centres undefined) | / | / | / | / | 2 | /
Clc1cccc(N/N=C/c2ccncc2)c1 | 3 | 5 | 2 | / | / | 95*
Cc1no[n+]([O-])c1COc1ccc(C=Nn2nnnc2N)cc1 | / | / | / | / | 3 | /
CCOC(=O)CSc1cc(C)nc2ccc(OC)cc12 | -6 | -3 | -3 | -17 | -2 | 98*
COc1cccc(C(=O)N2CCCC(Nc3ccc(C)c(C)c3)C2)c1 (centres undefined) | -14 | -1 | 11 | 4 | 0 | 98*
COc1ccc(-c2cc(C(=O)N3CCN(c4ccccc4O)CC3)c3ccccc3n2)cc1OC | 0 | 14 | 31* | 24 | -29 | 5
Fc1cccc(NC(=S)NNc2c3ccccc3nc3ccccc23)c1 | / | 1 | 2 | -3 | 3 | /
CC(C)=CCc1c(O)cc2c(c1O)C(=O)CC(c1ccccc1)O2 (centres undefined) | -7 | -3 | / | -13 | 2 | -6
Cc1cc(C)c(OCC(=O)N(C)CC(=O)Nc2ccc(N3CCOCC3)cc2)c(C)c1 | 7 | -4 | 0 | 4 | 5 | 27
COc1ccc(-c2cc(-c3cccnc3)c(C#N)c(N)n2)cc1 | 5 | 2 | -1 | -5 | -399 | /
SMILES | HDAC3 inh | FAS-TE inh | PfM18AAP inh | Rtt109 HAT inh | UCH37 inh | ALR H2O2 inh
COc1cccc(C=NNC(=O)c2cnn(-c3ccccc3)c2N)c1 | / | / | / | / | 4 | /
NC(=O)C1CCN(c2nc(-c3ccc4occc(=O)c4c3)cs2)CC1 | 5 | -13 | / | 0 | 4 | 99*
CN(C)CCCNC(=O)c1ccc(C=NO)nc1 | / | / | / | / | -1 | /
Cc1cccc([C@@H]2[C@@H]3C(=O)N(Cc4ccccc4)C(=O)[C@@H]3[C@]3(Cc4ccccc4)C(=O)N(c4ccccc4)C(=O)N23)c1 | 5 | 92* | / | 10 | 3 | -2
CN(CCOc1ccccc1)C(=O)CCc1c[nH]c2ccccc12 | 5 | 5 | -4 | 2 | 1 | 96*
CCCn1c(N)c(C(=O)CSc2nc3ccccc3s2)c(=O)[nH]c1=O | 2 | 5 | -8 | -6 | 2 | 97*
CCC(C)c1c(O)nc(SCc2ccccc2)[nH]c1=O (centres undefined) | 7 | -3 | 3 | -1 | 6 | 99*
CCOC(=O)C1=C(C)N=c2sc(=Cc3ccc(OCC(=O)O)cc3)c(=O)n2C1c1ccc(Cl)cc1 (centres undefined) | / | -10 | / | / | / | /
COc1cc(C=NN=C(C(=O)c2ccccc2)c2ccccc2)cc(OC)c1O | / | / | / | / | 5 | /
COCCn1c(SCC(=O)Nc2cccc(F)c2)nc2c([nH]c3ccccc32)c1=O | -2 | -6 | 0 | -3 | -3 | -2
Cc1nnc2sc(SCc3cccc(Cl)c3)nn2c1=O | 4 | 13 | 8 | 13 | 7 | 100*
CCN(CC)c1ccc(/C=N/NC(=O)CNC(=O)c2ccc3c(c2)OCCO3)cc1 | -60 | -2 | 5 | 12 | / | 87*
COc1ccc(CC(=O)N2CCN(c3ccc(C4=NNC(=O)CC4C)cc3)CC2)cc1 (centres undefined) | 3 | 0 | -4 | 3 | -48 | 88*
O=C(NN=Cc1ccc(OC(=O)c2cccc(F)c2)cc1)c1cccnc1 | / | / | / | / | 5 | /
COc1cc(C(=O)Nc2c(C(=O)O)[nH]c3ccc(C)cc23)cc(OC)c1OC | -5 | -5 | -6 | 13 | 5 | 96*
CCN(CC)c1ccc(NC(=O)c2ccc3c(c2)OCO3)cc1 | 0 | 2 | 1 | -3 | 6 | 99*
CCOc1ccc2nc(NC(=O)CS(=O)(=O)c3ccc(C)cc3)sc2c1 | 4 | 1 | 6 | 4 | 2 | 81*
CCOc1ccc(S(=O)(=O)NCCC(=O)Nc2cccc(C(=O)OC)c2)cc1 | 0 | 1 | 3 | 54* | -1 | /
Cc1ccc(NC(=O)CSc2nc3nc(C)cc(C)c3c(=O)[nH]2)cc1 | -9 | 0 | 1 | 0 | 5 | -20
Cc1ccc2nc3c(c(Nc4cccc(O)c4)c2c1)CCC3 | -1 | 0 | 3 | -10 | -9 | 98*
Cc1ccc(NC(=S)NNC(=S)NC2CCCCC2)cc1 | 2 | -6 | 14 | 3 | -2 | 20
Cc1ccc(-c2cc(C(=O)NN=Cc3ccco3)[nH]n2)cc1 | / | / | / | / | 1 | /
OCC1(CO)COC(c2ccccc2)=N1 | 3 | -17 | 1 | -2 | 0 | -15
COc1cc(C=NNC(=O)c2ccccc2)ccc1OS(=O)(=O)c1ccccc1 | / | / | / | / | 3 | /
COc1ccc(NC2CCN(C3CC(=O)N(c4ccc(F)c(Cl)c4)C3=O)CC2)cc1 (centres undefined) | 1 | 3 | -11 | 4 | 2 | 82*
O=c1[nH][nH]c(-c2ccccc2O)c1C(C[N+](=O)[O-])c1cccc(Cl)c1 (centres undefined) | 1 | -13 | 30* | 5 | 1 | /
O=C(NCC(=O)N1CCN(c2ccccc2O)CC1)c1cccs1 | -1 | -8 | / | -2 | 1 | 99*
Cc1cccc(NC(=O)CCC(=O)NN=Cc2cccnc2)c1 | / | / | / | / | -1 | /
CSc1ccc(C=NNC(=O)CN2CCN(Cc3ccccc3)CC2)cc1 | / | / | / | / | -8 | /
